Results published in ChEMBL document CHEMBL2434966, “Novel N-4-piperazinyl-ciprofloxacin-chalcone hybrids: synthesis, physicochemical properties, anticancer and topoisomerase I and II inhibitory activity” (Eur J Med Chem, 2013).
In brackets after ≈: the same amount, converted by molar mass.

Experiments:
OVCAR-4 [1] = test: Growth inhibition of human OVCAR4 cells assessed as cell growth at 10^-5 M after 48 hrs by sulforhodamine B assay; assay type: functional; conditions: OVCAR-4, 48 h, read-out: Activity
In short: (§1)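 NCI 60-cell-line primary one-dose screen. Cells were exposed to a single 10^-5 M concentration for 48 h. The end point was sulforhodamine B protein staining, read spectrophotometrically. Results are reported as percent growth of treated cells relative to untreated control cells.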

OVCAR-3 = test: Growth inhibition of human OVCAR3 cells assessed as cell growth at 10^-5 M after 48 hrs by sulforhodamine B assay; assay type: functional; conditions: OVCAR-3, 48 h, read-out: Activity; in short: as §1
HL-60(TB) = test: Growth inhibition of human HL-60(TB) cells after 48 hrs by sulforhodamine B assay; assay type: functional; conditions: HL-60, 48 h; for CC50: read-out: LC50 (the source's name)
In short: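 NCI 60-panel five-dose screen: cells exposed continuously for 48 h to 10-fold dilutions from 10^-4 to 10^-8 M; SRB protein staining read spectrophotometrically. Percent growth from time-zero, untreated-control and treated absorbances; GI50 is the concentration giving 50% lower net protein increase than control.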

[2] = Aqueous solubility of the compound at pH 7.8 by UV spectroscopic analysis; assay type: physicochemical; conditions: aqueous solution
In short: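 Excess solid (10 mg) shaken in buffer at pH 6.9 or 7.8, 37 °C. The filtrate was diluted into the linear calibration range and dissolved drug measured by UV absorbance at λmax 272 nm. Values are the average of at least three agreeing independent measurements.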

CAKI-1 = test: Growth inhibition of human CAKI-1 cells after 48 hrs by sulforhodamine B assay; assay type: functional; conditions: CAKI-1, 48 h
In short: (§2)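 NCI 60-panel five-dose test at 10-fold dilutions, 10^-4 to 10^-8 M, with 48 h continuous exposure and SRB protein read-out. Percent growth derived from time-zero, untreated-control and treated absorbances. GI50 is the concentration where [(Ti-Tz)/(C-Tz)]×100 = 50. TGI is taken at Ti = Tz. LC50 is taken at [(Ti-Tz)/Tz]×100 = -50.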

[3] = Octanol-phosphate buffer partition coefficient, log P of the compound after 5 hrs by shake-flask method; assay type: physicochemical
In short: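 Shake-flask method: 100 µL of 0.2 mg/mL stock diluted into 1.9 mL phosphate buffer pH 7.4 plus 2 mL mutually saturated n-octanol, protected from light. Vortexed 3 min, shaken 5 h at 25 °C. Both phases assayed by UV at 272 nm; log P = log([octanol]/[aqueous]), run in triplicate.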

[4] = Growth inhibition of human HCC2998 cells assessed as cell growth at 10^-5 M after 48 hrs by sulforhodamine B assay; assay type: functional; conditions: HCC 2998, 48 h, read-out: Activity
In short: (§3)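 NCI 60-cell-line primary screen. Single concentration of 10^-5 M, 48 h incubation. End point by sulforhodamine B protein staining read spectrophotometrically. Reported as percent growth of treated cells relative to untreated control cells.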

DU-145 = test: Growth inhibition of human DU145 cells assessed as cell growth at 10^-5 M after 48 hrs by sulforhodamine B assay; assay type: functional; conditions: DU-145, 48 h, read-out: Activity; in short: as §3
[5] = biological target: T1, DNA topoisomerase 1 (Homo sapiens) (UniProt P11387); test: Inhibition of human recombinant topoisomerase 1-mediated relaxation of supercoiled pBR322 DNA at 20 uM after 30 mins by agarose gel electrophoresis relative to control
T1 sequence (whole entry): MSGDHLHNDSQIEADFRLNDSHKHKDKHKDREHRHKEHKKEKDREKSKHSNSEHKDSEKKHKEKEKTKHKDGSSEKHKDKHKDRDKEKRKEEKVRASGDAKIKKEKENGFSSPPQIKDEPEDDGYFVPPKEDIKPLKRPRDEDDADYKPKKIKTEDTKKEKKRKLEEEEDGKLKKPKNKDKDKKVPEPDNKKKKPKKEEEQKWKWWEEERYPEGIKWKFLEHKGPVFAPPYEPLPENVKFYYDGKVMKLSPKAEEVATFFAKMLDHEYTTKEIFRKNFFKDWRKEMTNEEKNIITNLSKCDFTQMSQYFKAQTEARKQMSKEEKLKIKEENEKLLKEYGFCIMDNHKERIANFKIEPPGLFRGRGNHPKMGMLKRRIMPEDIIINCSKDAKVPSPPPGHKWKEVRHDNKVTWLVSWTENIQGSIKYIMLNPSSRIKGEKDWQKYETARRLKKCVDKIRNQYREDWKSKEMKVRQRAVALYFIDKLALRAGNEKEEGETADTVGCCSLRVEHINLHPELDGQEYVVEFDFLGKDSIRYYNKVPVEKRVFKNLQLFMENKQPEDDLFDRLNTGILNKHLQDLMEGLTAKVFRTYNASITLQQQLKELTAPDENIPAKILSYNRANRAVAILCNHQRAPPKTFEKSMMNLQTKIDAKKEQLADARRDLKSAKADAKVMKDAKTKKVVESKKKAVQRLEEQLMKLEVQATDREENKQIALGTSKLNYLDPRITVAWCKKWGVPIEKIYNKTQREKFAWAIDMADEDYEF
In short: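 Recombinant human topo I (0.4 units) with 100 ng supercoiled pBR322, 37 °C for 30 min in Tris-HCl pH 7.9, 150 mM NaCl, 0.1% BSA, 1 mM spermidine, 5% glycerol. Compounds came from 20 mM DMSO stocks, with matched DMSO in the enzyme-only control. Stopped with sarcosyl; 1% agarose/TAE gel, ethidium stain, UV densitometry. Camptothecin was the positive control.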

M14 = test: Growth inhibition of human M14 cells assessed as cell growth at 10^-5 M after 48 hrs by sulforhodamine B assay; assay type: functional; conditions: M14, 48 h, read-out: Activity; in short: as §3
Malme-3M = test: Growth inhibition of human MALME-3M cells assessed as cell growth at 10^-5 M after 48 hrs by sulforhodamine B assay; assay type: functional; conditions: read-out: Activity; in short: as §3
OVCAR-4 [6] = test: Growth inhibition of human OVCAR4 cells after 48 hrs by sulforhodamine B assay; assay type: functional; conditions: OVCAR-4, 48 h; for CC50: read-out: LC50 (the source's name)
In short: (§4)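 NCI five-dose screen on the full 60-cell-line panel. Cells were given 10-fold dilutions from 10^-4 to 10^-8 M with continuous 48 h exposure, and growth was read by SRB staining. Percent growth was taken from time-zero, control and treated absorbances. GI50, TGI and LC50 were then derived, the GI50 being the concentration that gives a 50% lower net protein increase than control.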

HCT-15 = test: Growth inhibition of human HCT15 cells after 48 hrs by sulforhodamine B assay; assay type: functional; conditions: HCT-15, 48 h; in short: as §2
SF-268 = test: Growth inhibition of human SF268 cells after 48 hrs by sulforhodamine B assay; assay type: functional; conditions: SF-268, 48 h; for CC50: read-out: LC50 (the source's name); in short: as §4
NCI-H460 = test: Growth inhibition of human NCI-H460 cells after 48 hrs by sulforhodamine B assay; assay type: functional; conditions: NCI-H460, 48 h; for CC50: read-out: LC50 (the source's name); in short: as §4
CCRF-CEM = test: Growth inhibition of human CCRF-CEM cells assessed as cell growth at 10^-5 M after 48 hrs by sulforhodamine B assay; assay type: functional; conditions: read-out: Activity; in short: as §3

COc1cc(/C=C/C(=O)c2ccc(NC(=O)CN3CCN(c4cc5c(cc4F)c(=O)c(C(=O)O)cn5C4CC4)CC3)cc2)cc(OC)c1OC
growth at 10 µM (OVCAR-4 [1]): 16.4% | growth at 10 µM (OVCAR-3): -25.8% | GI50 (HL-60(TB)): 1.11 µM | TGI (HL-60(TB)): > 100 µM | CC50 (HL-60(TB)): > 100 µM | solubility [2]: 2.01 µg/mL (≈ 2.94 µM) | GI50 (CAKI-1): 1.13 µM | LC50 (concentration killing 50% of starting cells) (CAKI-1): > 100 µM | TGI (CAKI-1): > 100 µM | logP at 5 h [3]: 0.753 | growth at 10 µM [4]: -11.6% | growth at 10 µM (DU-145): 2.17% | inhibition [5]: 11.5% | growth at 10 µM (M14): -14.1% | growth at 10 µM (Malme-3M): 31.4% | GI50 (OVCAR-4 [6]): 1.61 µM | TGI (OVCAR-4 [6]): 84.6 µM | CC50 (OVCAR-4 [6]): > 100 µM | GI50 (HCT-15): 0.45 µM | LC50 (concentration giving 50% net cell kill) (HCT-15): > 100 µM | TGI (HCT-15): > 100 µM | GI50 (SF-268): 1.06 µM | TGI (SF-268): 61.2 µM | CC50 (SF-268): > 100 µM | GI50 (NCI-H460): 0.37 µM | TGI (NCI-H460): 3.79 µM | CC50 (NCI-H460): > 100 µM | growth at 10 µM (CCRF-CEM): -13.7%

O=C(CN1CCN(c2cc3c(cc2F)c(=O)c(C(=O)O)cn3C2CC2)CC1)Nc1ccc(C(=O)/C=C/c2ccccc2)cc1
growth at 10 µM (OVCAR-4 [1]): 86.4% | growth at 10 µM (OVCAR-3): 54.9% | GI50 (HL-60(TB)): 9.44 µM | TGI (HL-60(TB)): > 100 µM | CC50 (HL-60(TB)): > 100 µM | solubility [2]: 2.53 µg/mL (≈ 4.25 µM) | GI50 (CAKI-1): 1.76 µM | LC50 (concentration killing 50% of starting cells) (CAKI-1): > 100 µM | TGI (CAKI-1): 5.32 µM | logP at 5 h [3]: 1.29 | growth at 10 µM [4]: 70.1% | growth at 10 µM (DU-145): 43.1% | inhibition [5]: 6.4% | growth at 10 µM (M14): 31.9% | growth at 10 µM (Malme-3M): 51% | GI50 (OVCAR-4 [6]): 9.47 µM | TGI (OVCAR-4 [6]): > 100 µM | CC50 (OVCAR-4 [6]): > 100 µM | GI50 (HCT-15): 3.68 µM | LC50 (concentration giving 50% net cell kill) (HCT-15): > 100 µM | TGI (HCT-15): > 100 µM | GI50 (SF-268): 4.13 µM | TGI (SF-268): > 100 µM | CC50 (SF-268): > 100 µM | GI50 (NCI-H460): 3.17 µM | TGI (NCI-H460): > 100 µM | CC50 (NCI-H460): > 100 µM | growth at 10 µM (CCRF-CEM): 15.2%
